Active and inactive are the calls of the source. The rule behind the calls is not given here.

Series [1] is described as follows: Toxicity in human subcutaneous preadipocytes assessed as decrease of mitochondrial DNA abundance at 0.1 uM after 30 days by RT-PCR analysis. The note with it: 720 h. The format is cell-based. Summed up: (§1)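 mtDNA content of differentiated preadipocytes at day 30 or 60 of drug exposure was measured by real-time quantitative PCR with human-specific primers. Absolute copy numbers came from serial dilutions of plasmid standards. Three independent experiments.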

The nature of series [2]: Toxicity in human subcutaneous preadipocytes assessed as decrease of mitochondrial DNA abundance at 0.1 uM after 60 days by RT-PCR analysis. The settings on record: 1440 h. It counts as cell-based. Summed up: as §1
A short description of series [3]: Toxicity in human subcutaneous preadipocytes assessed as decrease of mitochondrial DNA copy number per cell at 0.1 uM after 60 days by RT-PCR analysis. It counts as cell-based. Further details: scale not given: the % may be the effect or the level left. The settings on record: 1440 h. Summed up:
as §1

A short description of series [4]: Toxicity in human subcutaneous preadipocytes assessed as acquisition of adipocyte shape at 0.1 uM after 30 days using oil red O fluorescence staining by conventional fluorescence microscopy. The format is cell-based. The settings on record: 720 h. The method, boiled down: (§2)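 On day 30 of differentiation with drug present from day 0, cells were fixed in 10% formalin and stained with 0.21% oil red O. Staining was viewed by fluorescence and light microscopy. For quantification, dye was extracted with isopropanol and read at 495 nm, also adjusted for viable cell number. Five independent experiments.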

Series [5] in a line: Toxicity in human subcutaneous preadipocytes assessed as triacylglyceride droplets at 0.1 uM after 30 days using oil red O fluorescence staining by conventional fluorescence microscopy. It counts as cell-based. The note with it: 720 h. Summed up:
(§3)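 Preadipocytes were differentiated with a hormone cocktail (IBMX for the first 7 days, dexamethasone, insulin, indomethacin; high-glucose DMEM for days 0–18), with drug or vehicle present from day 0 to day 30. Cells were fixed in 10% formalin, stained with 0.21% oil red O in 60% isopropanol, and imaged by fluorescence microscopy. Quantification was by isopropanol extraction at 495 nm, optionally adjusted for viable cells.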

Series [6] can be described thus: Toxicity in human subcutaneous preadipocytes assessed as decrease of cell cultures at 0.1 uM after 30 days using oil red O fluorescence staining by conventional fluorescence microscopy. The format is cell-based. The settings on record: 720 h. Summed up: as §2
A short description of series [7]: Toxicity in human subcutaneous preadipocytes assessed as decrease of cell viability measured every 5 days at 0.1 uM after 30 days using […]. The format is cell-based. The note with it: 720 h. The method, boiled down: (§4)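 Trypan blue exclusion counted by microscopy at each medium change every fifth day during 30 days of drug exposure in differentiating pooled preadipocytes. Final viability was calculated by excluding the cumulative percentage of dead cells. Five independent experiments.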

The nature of series [8]: Toxicity in human subcutaneous preadipocytes assessed as cell death at 0.1 uM after 30 days using […]. The format is cell-based. The note with it: 720 h. The method, boiled down:
as §4

Series [9] is described as follows: Toxicity in fully differentiated human subcutaneous preadipocytes assessed as cell death at 0.1 uM after 30 days using […]. The settings on record: 720 h. The method, boiled down: as §4
Series [10] in a line: Toxicity in human subcutaneous preadipocytes assessed as decrease of PPARgamma expression at 0.1 uM after 18 days by RT-PCR analysis. It counts as cell-based. The settings on record: 432 h. Summed up: (§5)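 Differentiating preadipocytes were harvested at day 18. RNA from three plates was pooled and reverse transcribed, and qRT-PCR was run with 42 cycles of 94/55/72°C. Values were normalized to transferrin receptor or beta-actin by standard curve. Triplicates from three independent experiments.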

The nature of series [11]: Toxicity in human subcutaneous preadipocytes assessed as decrease of PPARgamma expression at 3 uM after 18 days by RT-PCR analysis. It counts as cell-based. The settings on record: 432 h. The method, boiled down:
as §5

Series [12] can be described thus: Toxicity in human subcutaneous preadipocytes assessed as decrease of C/EBPalpha expression at 0.1 uM after 18 days by RT-PCR analysis. The format is cell-based. The settings on record: 432 h. The method, boiled down:
as §5

Series [13] in a line: Toxicity in human subcutaneous preadipocytes assessed as decrease of C/EBPalpha expression at 3 uM after 18 days by RT-PCR analysis. The format is cell-based. The settings on record: 432 h. Summed up:
as §5

The nature of series [14]: Toxicity in human subcutaneous preadipocytes assessed as decrease of insulin-sensitizing adipokine expression at 0.1 uM after 30 days by RT-PCR analysis. The settings on record: 720 h. It counts as cell-based. Summed up: (§6)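 Adiponectin mRNA at day 30 was measured by qRT-PCR normalized to transferrin receptor or beta-actin, using pooled RNA and cDNA. Triplicates from three independent experiments.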

The nature of series [15]: Toxicity in human subcutaneous preadipocytes assessed as decrease of adiponectin expression at 0.1 uM after 30 days by ELISA. The format is cell-based. The note with it: 720 h. Summed up: (§7)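 Adiponectin secreted into the medium over days 25 to 30 of drug exposure in differentiating preadipocytes was measured by sandwich ELISA of culture supernatant. Three independent experiments.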

Series [16] deals with Homo sapiens. The series is described as follows: Inhibition of electron transport protein complex 1/3 in human subcutaneous preadipocytes at 0.1 uM after 30 to 60 days by photometric analysis. The format is cell-based. Summed up:
(§8)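 Pooled primary human abdominal subcutaneous preadipocytes induced to differentiate with drug (DMSO vehicle, ≤0.1%) added at day 0 and kept to day 30 or 60. Cells sonicated twice for 10 s; substrates added to lysates and conversion by complexes I+III, II+III, IV, V and citrate synthase read photometrically at 37°C. Three independent experiments.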

Series [17] relates to Homo sapiens. The series is described as follows: Inhibition of electron transport protein complex 2/3 in human subcutaneous preadipocytes at 0.1 uM after 30 to 60 days by photometric analysis. The format is cell-based. Summed up: as §8
For series [18], the system named is Homo sapiens. The series is described as follows: Inhibition of electron transport protein complex 4 in human subcutaneous preadipocytes at 0.1 uM after 30 to 60 days by photometric analysis. It counts as cell-based. The method, boiled down:
as §8

The subject of series [19] is Homo sapiens. The series is described as follows: Inhibition of electron transport protein complex 5 in human subcutaneous preadipocytes at 0.1 uM after 30 to 60 days by photometric analysis. It counts as cell-based. Summed up:
as §8

In series [20] the test system is Homo sapiens. The series is described as follows: Inhibition of citrate synthase in human subcutaneous preadipocytes at 0.1 uM after 30 to 60 days by photometric analysis. The format is cell-based. Summed up: as §8
Series [21] can be described thus: Toxicity in human subcutaneous preadipocytes assessed as effect on mitochondrial membrane potential at 0.1 uM after 30 days using JC-1 red/green fluorescence dye by flow cytometry analysis. The format is cell-based. The settings on record: 720 h. Summed up: (§9)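 Pooled primary human subcutaneous preadipocytes (passage ≤4) were differentiated with drug or DMSO vehicle from day 0 and cultured 30 days. Staining with the JC-1 kit was followed by flow cytometry, and the JC-1 red/green fluorescence intensity ratio was used as the membrane potential read-out. CCCP served as the depolarization control. Three independent experiments, means ± SEM.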
A general note: Flow cytometry measures light scatter and fluorescence of single cells or particles in a stream.

The nature of series [22]: Toxicity in human subcutaneous preadipocytes assessed as effect on mitochondrial mass at 0.1 uM after 30 days using […] by flow cytometry analysis. The note with it: 720 h. It counts as cell-based.
Series [23] can be described thus: Toxicity in human subcutaneous preadipocytes assessed as decrease of mitochondrial DNA abundance at 6 uM after 30 days by RT-PCR analysis. The format is cell-based. The note with it: 720 h. Summed up: as §1
The subject of series [24] is Homo sapiens. The series is described as follows: Inhibition of electron transport protein complex 1/3 in human subcutaneous preadipocytes at 6 uM after 30 to 60 days by photometric analysis. The format is cell-based. Summed up: as §8
A short description of series [25]: Toxicity in human subcutaneous preadipocytes assessed as decrease of insulin-sensitizing adipokine expression at 6 uM after 30 days by RT-PCR analysis. It counts as cell-based. The note with it: 720 h. The method, boiled down: as §6
Series [26] can be described thus: Toxicity in fully differentiated human subcutaneous preadipocytes assessed as cell death at 6 uM after 30 days using […]. The settings on record: 720 h. Summed up: as §4
Series [27] in a line: Toxicity in human subcutaneous preadipocytes assessed as cell death at 6 uM after 30 days using […]. The format is cell-based. The settings on record: 720 h. Summed up: as §4
Series [28] in a line: Toxicity in human subcutaneous preadipocytes assessed as decrease of cell viability measured every 5 days at 6 uM after 30 days using […]. The format is cell-based. The note with it: 720 h. Summed up:
as §4

Series [29] is described as follows: Toxicity in human subcutaneous preadipocytes assessed as decrease of cell cultures at 6 uM after 30 days using oil red O fluorescence staining by conventional fluorescence microscopy. The format is cell-based. The settings on record: 720 h. Summed up:
as §2

The nature of series [30]: Toxicity in human subcutaneous preadipocytes assessed as triacylglyceride droplets at 6 uM after 30 days using oil red O fluorescence staining by conventional fluorescence microscopy. The note with it: 720 h. It counts as cell-based. The method, boiled down: as §3
Series [31] is described as follows: Toxicity in human subcutaneous preadipocytes assessed as acquisition of adipocyte shape at 6 uM after 30 days using oil red O fluorescence staining by conventional fluorescence microscopy. It counts as cell-based. The note with it: 720 h. Summed up: as §2
Series [32] is described as follows: Toxicity in human subcutaneous preadipocytes assessed as decrease of C/EBPalpha expression at 6 uM after 18 days by RT-PCR analysis. The format is cell-based. On the set-up: scale not given: the % may be the effect or the level left. The settings on record: 432 h. The method, boiled down:
as §5

Series [33] can be described thus: Toxicity in human subcutaneous preadipocytes assessed as decrease of PPARgamma expression at 6 uM after 18 days by RT-PCR analysis. It counts as cell-based. On the set-up: scale not given: the % may be the effect or the level left. The settings on record: 432 h. Summed up: as §5
Series [34] can be described thus: Toxicity in human subcutaneous preadipocytes assessed as decrease of adiponectin expression at 6 uM after 30 days by ELISA. The settings on record: 720 h. The format is cell-based. Summed up: as §7
In series [35] the test system is Homo sapiens. The series is described as follows: Inhibition of electron transport protein complex 2/3 in human subcutaneous preadipocytes at 6 uM after 30 to 60 days by photometric analysis. It counts as cell-based. The method, boiled down:
as §8

Series [36] relates to Homo sapiens. Nature of the series: Inhibition of electron transport protein complex 4 in human subcutaneous preadipocytes at 6 uM after 30 to 60 days by photometric analysis. It counts as cell-based. The method, boiled down: as §8
The test system of series [37] is Homo sapiens. Nature of the series: Inhibition of electron transport protein complex 5 in human subcutaneous preadipocytes at 6 uM after 30 to 60 days by photometric analysis. It counts as cell-based. The method, boiled down:
as §8

In series [38] the test system is Homo sapiens. The series is described as follows: Inhibition of citrate synthase in human subcutaneous preadipocytes at 6 uM after 30 to 60 days by photometric analysis. The format is cell-based. The method, boiled down:
as §8

Series [39] can be described thus: Toxicity in human subcutaneous preadipocytes assessed as effect on mitochondrial membrane potential at 6 uM after 30 days using JC-1 red/green fluorescence dye by flow cytometry analysis. It counts as cell-based. The note with it: 720 h. The method, boiled down:
as §9

A short description of series [40]: Toxicity in human subcutaneous preadipocytes assessed as effect on mitochondrial mass at 6 uM after 30 days using […] by flow cytometry analysis. The format is cell-based. The note with it: 720 h.

For `Nc1ccn([C@H]2CC[C@@H](CO)O2)c(=O)n1` [ZALCITABINE], the Activity entry in series [1] is “Toxic”; in [2], “Toxic”; in series [3] it was 50%; in series [4], “Non-toxic”; in [5], “Non-toxic”; in [6], “Toxic”. The Activity entry is recorded as “Toxic” in series [7]; “Toxic” in series [8]; “Toxic” in series [9]; “Non-toxic” in series [10]; “Non-toxic” in [11]; “Non-toxic” in series [12]. In addition, the Activity result in series [13], in series [14], in series [15], in series [21] and in [22] was “Non-toxic” throughout. Also, the inhibition entry in the series on Homo sapiens [16], in the series on Homo sapiens [17], in the series with Homo sapiens [18], with Homo sapiens [19] and with Homo sapiens [20] was “inactive” throughout.

For the compound `Cc1cn([C@H]2C[C@H](N=[N+]=[N-])[C@@H](CO)O2)c(=O)[nH]c1=O` [ZIDOVUDINE], the Activity result was “Non-toxic” in [23]; “Non-toxic” in series [25]; “Toxic” in series [26]; “Toxic” in [27]; “Toxic” in series [28]; “Toxic” in [29]. Moreover, the Activity result is reported as “Non-toxic” in series [30]; “Non-toxic” in [31]; 40% in [32]; 40% in series [33]; “Non-toxic” in [34]; “Non-toxic” in series [39]. In addition, the Activity result in series [40] was “Non-toxic”. Further, the inhibition result in the series with Homo sapiens [24], in the series with Homo sapiens [35], in the series with Homo sapiens [36], in the series with Homo sapiens [37] and in the series with Homo sapiens [38] was “inactive” throughout.

(Values after ChEMBL document CHEMBL1687753, “Mitochondrial DNA depletion and respiratory chain activity in primary human subcutaneous adipocytes treated with nucleoside analogue reverse transcriptase inhibitors” (Antimicrob Agents Chemother, 2010).)
